The source made the active and inactive calls.
Columns and labels:
Mus musculus [1] = assay: Hepatotoxicity in Swiss mouse assessed as change in plasma ALT level at 2.5 mg/kg, po for 7 days measured over 7 days relative to vehicle-treated control; type: toxicity, organism-based; parameters: dose 2.5 mg/kg, route oral; details: in vivo, 168 h
Procedure, shortened: (§1)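 Mice dosed po daily for 7 days: vehicle (2% DMSO/saline or Tris/HCl pH 8.0), 10 mg/kg, or indomethacin 2.5 mg/kg. Heparinized blood is drawn under terminal anesthesia, and plasma AST and ALT are measured with a diagnostic kit. n = 8.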

Mus musculus [2] = assay: Antinociceptive activity in Swiss mouse assessed as inhibition of PBQ-induced writhing at 5 mg/kg, ip administered 30 mins prior to PBQ challenge; type: functional, organism-based; parameters: dose 5 mg/kg
Mus musculus [3] = assay: Gastrointestinal toxicity in Swiss mouse assessed as increase in stomach MPO activity at 2.5 mg/kg, po for 7 days measured over 7 days relative to vehicle-treated control; type: organism-based; parameters: dose 2.5 mg/kg, route oral; details: in vivo, 168 h
Procedure, shortened: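 Mice dosed po daily for 7 days: vehicle (2% DMSO/saline or Tris/HCl pH 8.0), 10 mg/kg, or indomethacin 2.5 mg/kg. Stomach is homogenized in 50 mM phosphate buffer pH 6.0 with 0.5% HTAB. Supernatant is reacted with o-dianisidine/H2O2 and read at 450 nm. Results expressed as neutrophils ×10^4/mg tissue from a neutrophil standard curve. n = 8.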

Mus musculus [4] = assay: Antinociceptive activity in Swiss mouse assessed as inhibition of acetic acid-induced writhing at 5 mg/kg, ip administered 30 mins prior to acetic acid challenge; type: functional, organism-based; parameters: dose 5 mg/kg
Mus musculus [5] = assay: Hepatotoxicity in Swiss mouse assessed as change in plasma AST level at 2.5 mg/kg, po for 7 days measured over 7 days relative to vehicle-treated control; type: toxicity, organism-based; parameters: dose 2.5 mg/kg, route oral; details: in vivo, 168 h; procedure, shortened: as §1
Mus musculus [6] = assay: Antihyperalgesic activity in carrageenan-induced mechanical hyperalgesia Swiss mouse model assessed as paw withdrawal latency at 5 mg/kg, ip administered 40 mins prior to challenge by electronic pressure-meter test; type: functional, organism-based; parameters: dose 5 mg/kg
Procedure, shortened: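 Male Swiss mice dosed po (1–10 mg/kg, 2% DMSO in saline) 30 min before intraplantar carrageenin (100 μg/paw). Control indomethacin 5 mg/kg ip given 40 min before. Electronic pressure-meter readings at 1, 3 and 5 h, mean of three. Δ withdrawal threshold (g) is the post-stimulus reading minus zero-time. n = 5.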

COc1ccc2c(c1)c(CC(=O)O)c(C)n2C(=O)c1ccc(Cl)cc1 [INDOMETHACIN]
Activity (Mus musculus [1]): Toxic | inhibition (Mus musculus [2]): Active | Activity (Mus musculus [3]): Toxic | inhibition (Mus musculus [4]): Active | Activity (Mus musculus [5]): Toxic | Activity (Mus musculus [6]): Active

— ChEMBL document CHEMBL2176909, “Kaurenoic acid from Sphagneticola trilobata Inhibits Inflammatory Pain: effect on cytokine production and activation of the NO-cyclic GMP-protein kinase G-ATP-sensitive potassium channel signaling pathway” (J Nat Prod, 2012)
